According to the M2OR odorant receptor database:
Numbering of substitutions follows the chain as printed.

Columns and labels:
Conditions in all cases: stereoisomer not certain
[1] = tested on: T1, OR5H1
T1 sequence (whole entry): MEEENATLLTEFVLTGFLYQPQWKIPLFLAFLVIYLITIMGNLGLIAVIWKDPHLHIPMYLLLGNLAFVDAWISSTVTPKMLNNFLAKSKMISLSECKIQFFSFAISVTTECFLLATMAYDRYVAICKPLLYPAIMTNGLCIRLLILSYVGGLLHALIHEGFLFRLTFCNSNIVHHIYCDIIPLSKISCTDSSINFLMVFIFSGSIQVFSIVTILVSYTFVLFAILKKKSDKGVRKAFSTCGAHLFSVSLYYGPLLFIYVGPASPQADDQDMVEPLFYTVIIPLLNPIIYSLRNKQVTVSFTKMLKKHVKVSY
Outline: (§1)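 Transient luciferase assays in mammalian cell lines were common, though methods varied by source. The values come from published papers and their supplementary material, with extra details from the original authors when needed. Responsive refers to a measured signal the original authors judged statistically different from baseline, and non-responsive (inactive) to the remainder.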

[2] = tested on: T2, OR5H2
T2 sequence (whole entry): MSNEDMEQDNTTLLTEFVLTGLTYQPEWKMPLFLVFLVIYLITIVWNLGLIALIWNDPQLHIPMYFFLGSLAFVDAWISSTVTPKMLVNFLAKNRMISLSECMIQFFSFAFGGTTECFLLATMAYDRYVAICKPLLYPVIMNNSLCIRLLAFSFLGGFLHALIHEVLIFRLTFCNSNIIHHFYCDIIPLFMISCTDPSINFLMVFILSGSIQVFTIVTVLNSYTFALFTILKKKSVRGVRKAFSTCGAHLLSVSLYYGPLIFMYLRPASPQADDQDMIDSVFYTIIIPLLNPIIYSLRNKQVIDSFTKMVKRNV
Outline: as §1

[3] = target: T3, OR5H6 (Homo sapiens) (UniProt Q8NGV6)
T3 sequence (whole entry): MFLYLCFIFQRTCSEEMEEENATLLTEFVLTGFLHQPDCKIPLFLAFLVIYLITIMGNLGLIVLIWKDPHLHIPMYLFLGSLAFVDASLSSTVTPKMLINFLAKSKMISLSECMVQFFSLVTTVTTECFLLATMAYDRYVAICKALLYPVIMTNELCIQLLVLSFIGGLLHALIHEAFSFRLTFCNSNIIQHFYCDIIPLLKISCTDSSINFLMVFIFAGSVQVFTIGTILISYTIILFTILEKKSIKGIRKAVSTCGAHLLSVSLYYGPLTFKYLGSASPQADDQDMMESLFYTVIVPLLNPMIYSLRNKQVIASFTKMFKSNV
Outline: as §1

[4] = target: T4, OR5I1 (Homo sapiens) (UniProt Q13606)
T4 sequence (whole entry): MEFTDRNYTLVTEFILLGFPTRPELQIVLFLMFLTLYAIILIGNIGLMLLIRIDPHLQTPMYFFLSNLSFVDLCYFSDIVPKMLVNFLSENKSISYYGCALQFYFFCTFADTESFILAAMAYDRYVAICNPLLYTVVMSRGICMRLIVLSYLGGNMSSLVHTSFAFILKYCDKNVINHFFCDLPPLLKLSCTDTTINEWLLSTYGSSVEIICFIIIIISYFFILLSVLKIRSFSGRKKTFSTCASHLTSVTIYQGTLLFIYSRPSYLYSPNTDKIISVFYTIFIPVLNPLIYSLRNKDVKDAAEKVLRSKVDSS
Outline: as §1

[5] = target: T5, OR5J2 (Homo sapiens) (UniProt Q8NH18)
T5 sequence (whole entry): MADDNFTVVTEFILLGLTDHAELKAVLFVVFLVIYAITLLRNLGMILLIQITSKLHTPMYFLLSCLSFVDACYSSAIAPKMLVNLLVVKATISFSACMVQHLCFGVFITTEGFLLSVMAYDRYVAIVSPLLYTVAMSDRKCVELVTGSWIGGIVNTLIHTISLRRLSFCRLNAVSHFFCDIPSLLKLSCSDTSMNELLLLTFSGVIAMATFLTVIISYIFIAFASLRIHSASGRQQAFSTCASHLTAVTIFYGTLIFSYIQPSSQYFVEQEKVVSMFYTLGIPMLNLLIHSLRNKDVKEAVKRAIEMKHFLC
Outline: as §1

[6] = target: T6, OR5K1 (Homo sapiens) (UniProt Q8NHB7)
T6 sequence (whole entry): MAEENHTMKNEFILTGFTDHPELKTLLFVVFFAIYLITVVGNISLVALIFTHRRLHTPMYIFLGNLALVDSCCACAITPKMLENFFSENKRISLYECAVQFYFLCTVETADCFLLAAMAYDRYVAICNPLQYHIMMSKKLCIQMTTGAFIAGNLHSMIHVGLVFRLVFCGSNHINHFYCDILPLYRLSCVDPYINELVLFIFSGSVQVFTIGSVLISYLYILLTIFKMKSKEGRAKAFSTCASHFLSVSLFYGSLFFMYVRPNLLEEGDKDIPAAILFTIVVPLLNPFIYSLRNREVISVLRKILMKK
Outline: as §1

[7] = target: T7, OR5K2 (Homo sapiens) (UniProt Q8NHB8)
T7 sequence (whole entry): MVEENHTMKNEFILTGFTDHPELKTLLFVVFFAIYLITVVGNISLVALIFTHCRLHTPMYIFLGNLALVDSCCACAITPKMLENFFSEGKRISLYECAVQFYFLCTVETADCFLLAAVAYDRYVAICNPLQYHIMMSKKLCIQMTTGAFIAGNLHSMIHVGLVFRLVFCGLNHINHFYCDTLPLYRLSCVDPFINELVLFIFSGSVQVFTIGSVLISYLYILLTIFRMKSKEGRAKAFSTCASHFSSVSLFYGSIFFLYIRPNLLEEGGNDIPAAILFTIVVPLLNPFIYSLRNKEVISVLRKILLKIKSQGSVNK
Outline: as §1

[8] = tested on: T8, OR5K2 L197M
T8 sequence (whole entry): T7 sequence (whole entry) with L197M
Outline: as §1

[9] = target: T9, OR5K3 (Homo sapiens) (UniProt A6NET4)
T9 sequence (whole entry): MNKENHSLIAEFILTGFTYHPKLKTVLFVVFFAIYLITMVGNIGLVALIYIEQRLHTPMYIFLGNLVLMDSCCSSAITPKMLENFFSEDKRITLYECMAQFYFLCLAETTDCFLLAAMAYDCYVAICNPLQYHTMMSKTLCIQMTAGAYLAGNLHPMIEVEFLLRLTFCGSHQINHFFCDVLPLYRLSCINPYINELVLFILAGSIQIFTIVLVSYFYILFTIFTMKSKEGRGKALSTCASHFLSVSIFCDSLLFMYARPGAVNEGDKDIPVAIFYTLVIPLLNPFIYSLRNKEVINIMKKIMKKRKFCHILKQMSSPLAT
Outline: as §1

[10] = target: T10, OR5K4 (Homo sapiens) (UniProt A6NMS3)
T10 sequence (whole entry): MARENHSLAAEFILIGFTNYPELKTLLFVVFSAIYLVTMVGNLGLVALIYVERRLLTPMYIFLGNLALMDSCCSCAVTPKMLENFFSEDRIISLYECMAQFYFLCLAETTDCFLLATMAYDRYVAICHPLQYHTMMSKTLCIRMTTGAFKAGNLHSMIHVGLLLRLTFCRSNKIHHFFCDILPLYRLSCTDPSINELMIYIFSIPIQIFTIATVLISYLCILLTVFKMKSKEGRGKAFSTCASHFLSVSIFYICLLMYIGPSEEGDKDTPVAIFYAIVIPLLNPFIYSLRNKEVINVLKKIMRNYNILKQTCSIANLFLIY
Outline: as §1

[11] = target: T11, OR5L1 (Homo sapiens) (UniProt Q8NGL2)
T11 sequence (whole entry): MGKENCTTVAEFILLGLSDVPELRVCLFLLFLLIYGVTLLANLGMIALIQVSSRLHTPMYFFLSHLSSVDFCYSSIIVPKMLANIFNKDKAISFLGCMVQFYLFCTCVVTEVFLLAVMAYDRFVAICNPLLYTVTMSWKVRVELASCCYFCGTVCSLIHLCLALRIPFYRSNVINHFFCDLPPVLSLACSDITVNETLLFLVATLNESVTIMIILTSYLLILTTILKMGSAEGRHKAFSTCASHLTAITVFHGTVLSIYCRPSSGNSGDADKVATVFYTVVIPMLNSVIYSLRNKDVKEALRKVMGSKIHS
Outline: as §1

[12] = target: T12, OR5L2 (Homo sapiens) (UniProt Q8NGL0)
T12 sequence (whole entry): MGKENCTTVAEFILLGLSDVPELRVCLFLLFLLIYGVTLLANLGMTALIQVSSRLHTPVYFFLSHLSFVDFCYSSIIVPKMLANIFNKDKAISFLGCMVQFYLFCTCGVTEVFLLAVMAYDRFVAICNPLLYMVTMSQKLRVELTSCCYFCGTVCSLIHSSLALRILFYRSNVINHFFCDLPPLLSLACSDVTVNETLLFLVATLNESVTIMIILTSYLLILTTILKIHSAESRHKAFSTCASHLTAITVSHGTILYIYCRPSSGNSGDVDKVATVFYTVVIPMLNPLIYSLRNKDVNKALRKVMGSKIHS
Outline: as §1

[13] = target: T13, OR5M1 (Homo sapiens) (UniProt Q8NGP8)
T13 sequence (whole entry): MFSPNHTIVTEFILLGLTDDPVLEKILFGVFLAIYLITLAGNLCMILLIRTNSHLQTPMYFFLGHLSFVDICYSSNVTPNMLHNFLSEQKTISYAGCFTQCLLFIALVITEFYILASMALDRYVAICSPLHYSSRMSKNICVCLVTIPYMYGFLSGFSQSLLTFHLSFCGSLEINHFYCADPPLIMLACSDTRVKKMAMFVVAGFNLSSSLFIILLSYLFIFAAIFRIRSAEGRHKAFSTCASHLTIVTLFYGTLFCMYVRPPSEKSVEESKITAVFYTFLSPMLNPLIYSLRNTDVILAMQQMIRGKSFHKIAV
Outline: as §1

[14] = tested on: T14, OR5M1 T295R M301I
T14 sequence (whole entry): T13 sequence (whole entry) with T295R, M301I
Outline: as §1

[15] = target: T15, OR5M10 (Homo sapiens) (UniProt Q6IEU7)
T15 sequence (whole entry): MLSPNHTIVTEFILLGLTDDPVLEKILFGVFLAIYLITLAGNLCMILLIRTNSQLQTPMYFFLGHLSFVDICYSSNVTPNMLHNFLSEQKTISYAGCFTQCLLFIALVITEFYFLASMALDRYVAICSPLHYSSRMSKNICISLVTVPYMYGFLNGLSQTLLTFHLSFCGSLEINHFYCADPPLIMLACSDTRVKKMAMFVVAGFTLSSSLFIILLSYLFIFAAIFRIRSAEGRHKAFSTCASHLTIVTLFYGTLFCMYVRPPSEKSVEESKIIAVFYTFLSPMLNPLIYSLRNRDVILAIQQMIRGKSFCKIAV
Outline: as §1

[16] = target: T16, OR5M11 (Homo sapiens) (UniProt Q96RB7)
T16 sequence (whole entry): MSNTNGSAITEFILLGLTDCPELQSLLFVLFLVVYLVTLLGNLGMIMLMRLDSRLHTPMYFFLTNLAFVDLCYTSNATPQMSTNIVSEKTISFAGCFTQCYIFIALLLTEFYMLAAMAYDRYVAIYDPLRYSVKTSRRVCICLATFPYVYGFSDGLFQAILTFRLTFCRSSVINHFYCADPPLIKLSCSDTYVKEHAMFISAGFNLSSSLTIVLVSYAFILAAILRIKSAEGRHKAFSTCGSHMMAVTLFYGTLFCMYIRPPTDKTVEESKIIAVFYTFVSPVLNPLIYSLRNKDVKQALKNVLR
Outline: as §1

[17] = target: T17, OR5M3 (Homo sapiens) (UniProt Q8NGP4)
T17 sequence (whole entry): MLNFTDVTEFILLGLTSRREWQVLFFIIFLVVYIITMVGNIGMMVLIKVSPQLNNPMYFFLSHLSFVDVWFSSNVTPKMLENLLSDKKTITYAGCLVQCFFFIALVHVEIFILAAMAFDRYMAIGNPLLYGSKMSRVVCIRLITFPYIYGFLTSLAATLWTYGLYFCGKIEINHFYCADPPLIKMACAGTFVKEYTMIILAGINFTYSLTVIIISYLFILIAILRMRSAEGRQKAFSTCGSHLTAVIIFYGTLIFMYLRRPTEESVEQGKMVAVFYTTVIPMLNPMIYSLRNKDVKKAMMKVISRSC
Outline: as §1

[18] = tested on: T18, OR5M3 N3Y A156T
T18 sequence (whole entry): T17 sequence (whole entry) with N3Y, A156T
Outline: as §1

Measured: odorant receptor agonist call;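 note: active if original authors judged signal statistically different from baseline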

CCC1OC(=O)C(O)=C1C (stereo not drawn)
inactive: all assays above

CCCSSSCCC
inactive: [6] | [17]

CCCCCCCCCC(=O)OCC
inactive: [6] | [17]

CCCCC=CC=O
inactive: [6] | [17]

COc1nccnc1CC(C)C
inactive: [7] | [9] | [10] | [17]
active: [6]

CCCCCC=CC=CC=O
inactive: [6] | [17]

CCC=O
inactive: [6] | [17]
